Reference: paper PMC3952852 (Molecular Biology of the Cell, 2014)

Experiments:
[1] = test system: Jurkat cells; assay: CXCL12-induced chemotaxis, Transwell, Jurkat cells; format: cell-based; conditions: pretreated 30 min, 5 nM CXCL12, 3 h
Method in brief: (§1)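 Cells at 2×10^6 cells/ml in RPMI1640 with 0.5% BSA were pretreated 30 min at room temperature with test compound or vehicle (final 0.3% DMSO). 2×10^5 cells went into the upper well (5-µm pore Transwell). The lower well held RPMI, 0.5% BSA, 5 nM CXCL12 and compound or vehicle. After 3 h at 37°C, migrated cells in the lower well were counted. Mean ± SD of four independent experiments; one-way ANOVA with Dunnett's test.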

[2] = biological target: PKCα (Homo sapiens, UniProt P17252); assay: in vitro kinase assay, PKCα; format: biochemical
[3] = test system: Jurkat cells; assay: CXCL12-induced lamellipodium formation in Jurkat cells; format: cell-based; conditions: Dam 30 min, then 5 nM CXCL12 for 20 min
Method in brief: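 Jurkat cells were given 5 µM test compound or vehicle for 30 min, then 5 nM CXCL12 for 20 min. They were fixed and stained with rhodamine–phalloidin for F-actin, then scored into three classes: large lamellipodia, small lamellipodia, or round without lamellipodium. 200–300 cells were counted per experiment. Class percentages are mean ± SD of three independent experiments.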

[4] = biological target: Src (Homo sapiens, UniProt P12931); assay: in vitro kinase assay, active Src; format: biochemical
[5] = biological target: ROCK (Homo sapiens, UniProt Q13464); assay: in vitro kinase assay, ROCK; format: biochemical
[6] = biological target: T1, LIMK1 (Homo sapiens, UniProt P53667); format: biochemical; conditions: range of inhibitor concentrations
[7] = test system: P-cofilin in Vero 2-2 cells; assay: 2D gel analysis of 32P-labeled phospho-proteins in whole cell lysates; format: cell-based; conditions: 10 μM, 5 h
[8] = test system: P-cofilin in Jurkat cells; assay: CXCL12-induced cofilin phosphorylation in Jurkat cells; format: cell-based; conditions: 5 nM CXCL12 for 5 min
Method in brief: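 Jurkat cells (RPMI, 10% FCS) were stimulated with 5 nM CXCL12 for 5 min. Lysates in HEPES pH 7.4 lysis/kinase buffer were immunoblotted for P-cofilin, cofilin, P-MAPK and MAPK. P-cofilin was expressed relative to control cells, set at 1.0.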

[9] = test system: JCaM1.6 cells; assay: CXCL12-induced chemotaxis, Transwell, JCaM1.6 cells; format: cell-based; conditions: Lck-deficient JCaM1.6, pretreated 30 min, 5 nM CXCL12, 3 h
Method in brief: as §1

[10] = test system: P-cofilin in N1E-115 cells; assay: cofilin phosphorylation immunoblot in LIMK1-CFP-overexpressing N1E-115 cells; format: cell-based; conditions: 30 min
[11] = test system: MDA-MB-231 cells; assay: serum-induced Matrigel invasion assay, MDA-MB-231 cells; format: cell-based, human; conditions: MDA-MB-231, Matrigel, 15 h
Method in brief: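 MDA-MB-231 cells (2×10^5 cells/ml) were serum-starved 3 h and resuspended in serum-free DMEM. They were pretreated 30 min at room temperature with test compound or vehicle (final 0.3% DMSO). Transwell inserts (8-µm pore) were coated with 50 µg Matrigel for 1 h at 37°C and washed three times with DMEM. 2×10^4 cells were loaded, with serum in the lower chamber. After 15 h, invaded cells on the lower membrane face were counted. Mean ± SD of six independent experiments; Dunnett's test.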

[12] = biological target: PAK3 (Homo sapiens, UniProt O75914); assay: in vitro kinase assay, PAK3; format: biochemical
[13] = biological target: CaMKIα (Homo sapiens, UniProt Q14012); assay: in vitro kinase assay, CaMKIα; format: biochemical
[14] = test system: epidermal Langerhans cells; assay: hapten; format: in vivo, mouse; conditions: 20 μM topical
Method in brief: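 BALB/c mice (8–10 wk): each ear painted with 20 µl of 20 µM test compound in 2% DMSO in 1:4 acetone/olive oil, or vehicle. 30 min later, 20 µl 3% TNCB or vehicle applied, ± 20 µM compound; repainted at 12 h; ears taken 24 h post-TNCB. NH4SCN-separated, acetone-fixed epidermal sheets stained with FITC anti-I-Ad; confocal imaging, 15 areas/ear; five experiments, mean ± SD, ANOVA/Dunnett.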

[15] = test system: P-MAPK in Jurkat cells; assay: CXCL12-induced MAPK phosphorylation in Jurkat cells; format: cell-based; conditions: 5 nM CXCL12 for 5 min
Method in brief: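 Jurkat cells grown in RPMI with 10% FCS were stimulated with 5 nM CXCL12 for 5 min, with or without test compound. Cells were lysed in HEPES pH 7.4 lysis/kinase buffer containing NP-40, NaF, Na3VO4 and protease inhibitors. Lysates were immunoblotted for P-MAPK and total MAPK, alongside P-cofilin and cofilin.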

[16] = biological target: T1, LIMK1; assay: in vitro kinase assay, LIMK1; format: biochemical; conditions: cofilin substrate; for effect on the kinase activity of LIMK1: concentrations of 1–30 μM
[17] = test system: Lck; conditions: read-out: IC50 for Lck; ref Jayasuriya et al., 1992; cited from earlier work

T1 sequence (P53667 whole entry): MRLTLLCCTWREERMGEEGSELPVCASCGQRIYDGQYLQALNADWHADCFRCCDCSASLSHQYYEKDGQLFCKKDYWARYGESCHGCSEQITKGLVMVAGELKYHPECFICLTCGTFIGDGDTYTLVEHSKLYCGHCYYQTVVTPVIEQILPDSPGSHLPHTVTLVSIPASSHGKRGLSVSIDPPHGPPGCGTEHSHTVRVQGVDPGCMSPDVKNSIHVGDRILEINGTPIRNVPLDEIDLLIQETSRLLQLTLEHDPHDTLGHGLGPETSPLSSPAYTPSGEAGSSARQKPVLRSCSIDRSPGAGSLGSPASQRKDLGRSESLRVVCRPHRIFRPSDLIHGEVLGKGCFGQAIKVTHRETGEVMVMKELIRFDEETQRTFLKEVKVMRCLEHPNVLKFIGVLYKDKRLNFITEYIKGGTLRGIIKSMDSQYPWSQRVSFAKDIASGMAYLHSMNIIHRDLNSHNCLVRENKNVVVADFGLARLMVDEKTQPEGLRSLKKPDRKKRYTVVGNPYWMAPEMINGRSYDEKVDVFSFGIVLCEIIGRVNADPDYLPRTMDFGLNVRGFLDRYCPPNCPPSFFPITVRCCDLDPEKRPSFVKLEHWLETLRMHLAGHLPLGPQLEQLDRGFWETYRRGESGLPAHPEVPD
Sequence of Src (P12931 270-523 limits assumed): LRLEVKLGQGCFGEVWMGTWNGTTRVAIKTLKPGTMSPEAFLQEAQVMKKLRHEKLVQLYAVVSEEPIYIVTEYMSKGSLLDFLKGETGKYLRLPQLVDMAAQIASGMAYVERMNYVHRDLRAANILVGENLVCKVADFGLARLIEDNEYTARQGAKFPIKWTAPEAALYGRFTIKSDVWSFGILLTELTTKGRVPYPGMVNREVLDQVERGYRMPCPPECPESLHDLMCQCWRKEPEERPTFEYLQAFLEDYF
Sequence of CaMKIα (Q14012 1-293, species assumed): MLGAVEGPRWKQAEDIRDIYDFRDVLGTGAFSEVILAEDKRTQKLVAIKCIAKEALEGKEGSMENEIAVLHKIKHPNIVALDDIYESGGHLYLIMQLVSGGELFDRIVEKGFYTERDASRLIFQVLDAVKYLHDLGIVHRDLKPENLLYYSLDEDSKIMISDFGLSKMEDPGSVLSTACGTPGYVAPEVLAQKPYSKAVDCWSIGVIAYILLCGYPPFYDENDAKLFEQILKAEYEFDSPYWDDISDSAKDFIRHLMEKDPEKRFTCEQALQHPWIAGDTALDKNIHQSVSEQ
Sequence of ROCK (Q13464 1-727): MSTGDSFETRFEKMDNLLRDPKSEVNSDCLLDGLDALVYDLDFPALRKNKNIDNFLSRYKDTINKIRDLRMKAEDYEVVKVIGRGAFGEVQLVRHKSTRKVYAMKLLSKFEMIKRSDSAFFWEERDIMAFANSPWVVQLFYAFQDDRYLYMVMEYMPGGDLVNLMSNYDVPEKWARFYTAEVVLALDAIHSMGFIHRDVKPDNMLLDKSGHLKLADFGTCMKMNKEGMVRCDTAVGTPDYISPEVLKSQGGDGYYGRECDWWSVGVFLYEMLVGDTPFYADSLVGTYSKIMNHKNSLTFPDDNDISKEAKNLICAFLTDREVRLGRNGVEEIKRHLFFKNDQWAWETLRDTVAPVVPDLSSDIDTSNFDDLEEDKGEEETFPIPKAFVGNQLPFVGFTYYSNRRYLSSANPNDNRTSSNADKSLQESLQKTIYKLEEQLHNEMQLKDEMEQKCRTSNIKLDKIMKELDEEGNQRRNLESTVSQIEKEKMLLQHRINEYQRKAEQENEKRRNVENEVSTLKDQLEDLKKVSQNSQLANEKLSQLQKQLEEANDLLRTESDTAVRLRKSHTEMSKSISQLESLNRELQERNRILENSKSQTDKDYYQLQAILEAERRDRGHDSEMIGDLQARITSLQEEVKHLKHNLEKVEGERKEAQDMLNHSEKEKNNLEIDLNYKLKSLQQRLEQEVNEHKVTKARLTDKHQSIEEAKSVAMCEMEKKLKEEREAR
Sequence of PAK3 (O75914 177-559, species assumed): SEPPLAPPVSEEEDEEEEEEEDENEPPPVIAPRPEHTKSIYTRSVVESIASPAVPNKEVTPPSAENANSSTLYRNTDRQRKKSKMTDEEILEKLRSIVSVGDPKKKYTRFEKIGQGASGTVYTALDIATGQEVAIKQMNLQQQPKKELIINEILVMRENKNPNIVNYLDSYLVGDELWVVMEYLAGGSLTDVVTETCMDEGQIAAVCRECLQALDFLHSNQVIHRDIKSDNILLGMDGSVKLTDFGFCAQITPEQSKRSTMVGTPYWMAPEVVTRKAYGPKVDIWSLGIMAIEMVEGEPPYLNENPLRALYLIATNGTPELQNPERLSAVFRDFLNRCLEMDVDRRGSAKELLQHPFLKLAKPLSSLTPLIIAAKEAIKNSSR

With `COc1c(C=O)c(O)cc2c1C(=O)c1ccccc1C2=O` [Dam, 3-hydroxy-1-methoxy-9,10-dioxoanthraquinone-2-carbaldehyde] the “concentration range inhibiting CXCL12-induced chemotaxis” value [1] was 3 to 10 µM, the IC50 [2] was over 20 µM and the “effect on lamellipodium formation after CXCL12 stimulation” value [3] was “fewer cells with large lamellipodial protrusions and more cells with small or no lamellipodial protrusions”. For the same molecule, the IC50 [4] was over 20 µM, the IC50 [5] was over 20 µM and the “concentration range inhibiting the kinase activity of LIMK1 in detailed in vitro BiFC assays” value [6] was 5 to 10 µM. For the same molecule, the “amount of P-cofilin in treated cells compared with untreated cells” value [7] was “decreased”, the “concentration range suppressing CXCL12-induced increase of P-cofilin” value [8] was 3 to 10 µM and the “concentration range inhibiting CXCL12-induced chemotaxis” value [9] was 3 to 10 µM. For the same molecule, the “concentration range significantly decreasing P-cofilin level” value [10] was 5 to 10 µM, the “concentration range significantly suppressing serum-induced invasion” value [11] was 3 to 10 µM and the IC50 [12] was over 20 µM. The IC50 [13] was over 20 µM, the “effect on hapten-induced Langerhans cell size changes” value ([14]; TNCB) was “no apparent effect” and the “effect on Langerhans cell density of control ears” value ([14]; no TNCB) was “no effect”. The “effect on increase in P-MAPK after CXCL12 stimulation” value [15] was “unaffected”.
With `NO` [Hydroxylamine, hydroxylamine] the “effect of hydroxylamine alone on LIMK1 activity” value ([16]; LIMK1-CFP) was “no effect”.
In the case of `Cc1cc(O)c2c(c1)C(=O)c1cc(O)cc(O)c1C2=O` [emodin], the IC50 [17] is given as 18.5 µM and the “effect on the kinase activity of LIMK1” value [16] is given as “no appreciable effect”.
In the case of `O=C1c2c(O)ccc(O)c2C(=O)c2c(NCCNCCO)ccc(NCCNCCO)c21` [mitoxantrone], the “effect on the kinase activity of LIMK1” value [16] is reported as “no appreciable effect”.
